For one compound, Drug metabolism, inhibition and IC50 results are on record in ChEMBL document CHEMBL3421565, “β-D-2'-C-Methyl-2,6-diaminopurine Ribonucleoside Phosphoramidates are Potent and Selective Inhibitors of Hepatitis C Virus (HCV) and Are Bioconverted Intracellularly to Bioactive 2,6-Diaminopurine and Guanosine 5'-Triphosphate Forms” (J Med Chem, 2015).

Active and inactive are the calls of the source. The rule behind the calls is not given here.

In data set [1] the test system is Hepatocyte. Put plainly: Drug level in human primary hepatocytes treated with 50 uM Isopropyl 3-(2-(((S)-(((2R,3S,4R,5R)-5-(2,6-Diamino-9H-purin-9-yl)-3,4-dihydroxy-4-methyltetrahydrofuran-2-yl)methoxy)-(((S)-1-isopropoxy-1-oxopropan-2-yl)amino)phosphoryl)oxy)-phenyl)propanoate 15c(Sp) and Isopropyl 3-(2-(((R)-(((2R,3S,4R,5R)-5-(2,6-Diamino-9H-purin-9-yl)-3,4-dihydroxy-4-methyltetrahydrofuran-2-yl)methoxy)(((S)-1-isopropoxy-1-oxopropan-2-yl)amino)phosphoryl)oxy)phenyl)propanoate assessed as compound formation incubated for 4 hrs at 37 degC by LC-MS/MS method. It is filed as ADME, cell-based. An outline of the steps:
(§1)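 Freshly plated primary human hepatocytes seeded at 1 × 10⁶ per well and acclimated overnight, then given 50 μM compound for 4 h at 37 °C. After two ice-cold PBS washes, extraction ran overnight at −20 °C in 70% methanol with 20 nM ddATP. Dried extracts went to LC–MS/MS for intracellular metabolites, as three replicates from one plate, ±SD.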

Data set [2] can be described thus: Drug level in human HuH7 cells treated with 50 uM Ethyl 3-(2-(((R)-(((2R,3R,4R,5R)-5-(2,6-Diamino-9H-purin-9-yl)-3,4-dihydroxy-4-methyltetrahydrofuran-2-yl)methoxy)(((S)-1-ethoxy-1-oxopropan-2-yl)amino)phosphoryl)oxy)phenyl)-propanoate assessed as compound formation incubated for 4 hrs at 37 degC by LC-MS/MS method. The following applies: huh-7, 4 h. The data set is classed as ADME, cell-based. Put shortly:
(§2)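 Huh-7 cells seeded at 1 × 10⁶ per well and exposed to 50 μM compound after attachment, 4 h at 37 °C. Cells washed twice with ice-cold PBS, then extracted overnight at −20 °C in 70% methanol containing 20 nM ddATP. Supernatants were dried and analysed by LC–MS/MS for parent nucleoside and its mono-, di- and triphosphates (pmol/10⁶ cells).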

Data set [3] deals with Hepatocyte. Put plainly: Drug level in human primary hepatocytes treated with 50 uM Ethyl 3-(2-(((R)-(((2R,3R,4R,5R)-5-(2,6-Diamino-9H-purin-9-yl)-3,4-dihydroxy-4-methyltetrahydrofuran-2-yl)methoxy)(((S)-1-ethoxy-1-oxopropan-2-yl)amino)phosphoryl)oxy)phenyl)-propanoate assessed as compound formation incubated for 4 hrs at 37 degC by LC-MS/MS method. It is filed as ADME, cell-based. Put shortly:
as §1

A short description of data set [4]: Drug level in human HuH7 cells treated with 50 uM Isopropyl 3-(2-(((S)-(((2R,3S,4R,5R)-5-(2,6-Diamino-9H-purin-9-yl)-3,4-dihydroxy-4-methyltetrahydrofuran-2-yl)methoxy)-(((S)-1-isopropoxy-1-oxopropan-2-yl)amino)phosphoryl)oxy)-phenyl)propanoate 15c(Sp) and Isopropyl 3-(2-(((R)-(((2R,3S,4R,5R)-5-(2,6-Diamino-9H-purin-9-yl)-3,4-dihydroxy-4-methyltetrahydrofuran-2-yl)methoxy)(((S)-1-isopropoxy-1-oxopropan-2-yl)amino)phosphoryl)oxy)phenyl)propanoate assessed as compound formation incubated for 4 hrs at 37 degC by LC-MS/MS method. It is filed as ADME, cell-based. The following applies: huh-7, 4 h. An outline of the steps: as §2

A short description of data set [5]: Drug level in human HuH7 cells treated with 50 uM beta-D-2,6-diaminopurine nucleoside assessed as compound formation incubated for 4 hrs at 37 degC by LC-MS/MS method. It is filed as ADME, cell-based. The following applies: huh-7, 4 h. An outline of the steps: as §2
In data set [6] the test system is Hepacivirus hominis. Put plainly: (§3) Inhibition of HCV C-terminal His-tagged NS5Bdelta21 enzyme assessed as reduction in NS5B-mediated RNA polymerization using [32P]-GpG primer, RNA template and rNTP nucleotide mix incubated for 120 mins by PAGE method. Put shortly:
(§4)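 Purified NS5BΔ21 (C-terminal His tag), 1 μM, at 30 °C with 1 μM 20-mer RNA template and 1 μM ³²P-GpG primer. Buffer was 40 mM Tris pH 7.5, 6 mM NaCl, 2 mM MgCl₂. Started with 10 μM NTP mix, 1 μM competing NTP and triphosphate inhibitor at 0–100 μM. Products run on 20% denaturing PAGE and quantified; IC₅₀ calculated.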

Data set [7] in a line: as §3. Set-up: species or system Hepacivirus hominis. An outline of the steps:
as §4

Data set [8] has as its system Hepatocyte. Nature of the data set: Drug level in human primary hepatocytes treated with 50 uM beta-D-2,6-diaminopurine nucleoside assessed as compound formation incubated for 4 hrs at 37 degC by LC-MS/MS method. The data set is classed as ADME, cell-based. An outline of the steps:
as §1

The test system of data set [9] is Hepacivirus hominis. Nature of the data set: Inhibition of HCV C-terminal His-tagged NS5Bdelta21 enzyme assessed as induction of pausing at sites of AMP incorporation during NS5B-mediated RNA polymerization using [32P]-GpG primer, RNA template and rNTP nucleotide mix incubated for 120 mins by PAGE method. Put shortly:
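Purified NS5BΔ21 (C-terminal His tag), 1 μM, at 30 °C with 1 μM 20-mer RNA template and 1 μM ³²P-GpG primer. Buffer was 40 mM Tris pH 7.5, 6 mM NaCl, 2 mM MgCl₂. Started with 10 μM NTP mix, 1 μM competing NTP and triphosphate inhibitor at 0–100 μM. Stopped at 120 min with EDTA/formamide. Products run on 20% denaturing PAGE and quantified; IC₅₀ calculated.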

In general, IC50 refers to the concentration at which inhibition is half-maximal. With `C[C@@]1(O)[C@H](O)[C@@H](COP(=O)(O)OP(=O)(O)OP(=O)(O)O)O[C@H]1n1cnc2c(N)nc(N)nc21`, the Drug metabolism result (with Hepatocyte [1]; in [2]; with Hepatocyte [3]; in data set [4]; in data set [5]; in the data set on Hepatocyte [8]) was “metabolite_detected” each time. In the data set with Hepacivirus hominis [6], the inhibition result is “Dose-dependent effect”. Moreover, the concentration for half-maximal inhibition (IC50) in data set [7] worked out at 3.4 µM. Also, in the data set on Hepacivirus hominis [9], the inhibition entry is “Active”.
